{"data": "Experimental data from different studies", "effect on": "metabolic stability", "host": "human", "note": "Protocols differ between the studies behind these lines."}
{"SMILES": "Cc1[nH]c(C)c(S(=O)(=O)Nc2ccc(C(F)(F)F)c(Cl)c2)c1C(=O)N(C)C", "matrix": "liver microsomes", "half-life [min]": 8.7}
{"SMILES": "CCOc1ccc(Nc2c3c(nc4ccccc24)CCC3)cc1", "matrix": "liver microsomes", "concentration": "0.5 µM", "half-life [min]": 47}
{"SMILES": "CCCCN(CCCC)CCCOc1ccc2c(=O)c3c([nH]c2c1)CCCC3", "matrix": "liver microsomes", "concentration": "1 µM", "pH": "pH 7.4", "half-life [min]": 15.1}
{"SMILES": "CONC(=O)c1cccc2c1cc(C)n2-c1nc2c(c(NCc3ccccc3)n1)CCCN2", "matrix": "liver microsomes", "concentration": "1 µM", "pH": "pH 7.4", "half-life [min]": 13.3}
{"SMILES": "O=c1c2c([nH]c3cc(Oc4ccc(OC(F)(F)F)cc4)ccc13)CCCC2", "matrix": "liver microsomes", "concentration": "1 µM", "pH": "pH 7.4", "half-life [min]": 26.8}
{"SMILES": "Cc1ncsc1-c1ccc([C@H](CC(=O)N2CCN(c3ccc(C#Cc4ccc(C(=O)N5CCC(n6cc(-c7ccc8c(c7)CCN8C(=O)Cc7cccc(OC(F)(F)F)c7)c7c(N)ncnc76)CC5)cc4)cn3)CC2)NC(=O)[C@@H]2C[C@@H](O)CN2C(=O)[C@@H](NC(=O)C2(F)CC2)C(C)(C)C)cc1", "matrix": "hepatocytes", "concentration": "1 µM", "half-life [min]": "> 120"}
{"SMILES": "Cc1ccc2[nH]c(=S)n(Cc3cccnc3)c(=O)c2c1", "matrix": "liver microsomes", "concentration": "1 µM", "pH": "pH 7.4", "half-life [min]": 10.6}
{"SMILES": "O=c1c2c([nH]c3ccc(F)c(Oc4ccc(OC(F)(F)F)cc4)c13)CCCC2", "matrix": "liver microsomes", "concentration": "1 µM", "pH": "pH 7.4", "half-life [min]": 14.9}
{"SMILES": "Cc1[nH]c(C)c(S(=O)(=O)Nc2ccc(C(F)(F)F)c(Cl)c2Cl)c1C(=O)N1CCC(F)(F)C1", "matrix": "liver microsomes", "half-life [min]": 94}
{"SMILES": "COc1cc(-c2cc(C(C)=O)n3ccccc23)c(OC)cc1Cn1ccnc1", "matrix": "liver microsomes", "pH": "pH 7.4", "half-life [min]": "> 120"}
{"SMILES": "Nc1nnc(-c2ccccc2O)cc1N1CCN(Cc2ccc(N3CCN(CCOc4cccc5c4C(=O)N(C4CCC(=O)NC4=O)C5=O)CC3)c(F)c2)CC1 (stereo not shown)", "matrix": "liver microsomes", "concentration": "1 mM", "half-life [min]": 35}
{"SMILES": "OCc1ccc(-c2nn(Cc3ccccc3)c3ccccc23)o1", "matrix": "hepatocytes", "half-life [min]": 6.6}
{"SMILES": "CN(C)CC(=O)OCc1cc2[nH]c(=S)n(Cc3cccnc3)c(=O)c2cc1Cl", "matrix": "liver microsomes", "concentration": "1 µM", "pH": "pH 7.4", "half-life [min]": "< 5"}
{"SMILES": "CCCN(CCC)CCNc1ccc2c(=O)c3c([nH]c2c1)CCCC3", "matrix": "liver microsomes", "concentration": "1 µM", "pH": "pH 7.4", "half-life [min]": "> 60"}
{"SMILES": "CC(C)NCC(O)COc1cccc2ccccc12 (racemic)", "matrix": "liver microsomes", "concentration": "2 µM", "pH": "pH 7.4", "half-life [min]": 68.2}
{"SMILES": "CC(C)C(=O)OCc1cc2[nH]c(=S)n(Cc3cccnc3)c(=O)c2cc1Cl", "matrix": "liver microsomes", "concentration": "1 µM", "pH": "pH 7.4", "half-life [min]": "< 5"}
{"SMILES": "C=CCn1c(=O)c2cnc(Nc3ccc(N4CCN(C)CC4)cc3)nc2n1-c1ccc2c(n1)[C@@](O)(CC)CC2", "matrix": "liver microsomes", "half-life [min]": 23}
{"SMILES": "CCN(CC)CCNC(=O)c1c(C)[nH]c(/C=C2\\C(=O)Nc3ccc(F)cc32)c1C", "matrix": "liver microsomes", "concentration": "1 µM", "pH": "pH 7.4", "half-life [min]": 27.5}
{"SMILES": "O=c1c2c([nH]c3cccc(Oc4ccc(OC(F)(F)F)cc4)c13)CCCC2", "matrix": "liver microsomes", "concentration": "1 µM", "pH": "pH 7.4", "half-life [min]": 12.7}
{"SMILES": "O=C(O)Cc1ccccc1Nc1c(Cl)cccc1Cl", "matrix": "liver microsomes", "concentration": "2 µM", "pH": "pH 7.4", "half-life [min]": 8.3}
{"SMILES": "O=C(O)Cc1ccccc1Nc1c(Cl)cccc1Cl", "matrix": "liver microsomes", "concentration": "1 µM", "half-life [min]": 12}
{"SMILES": "O=C1c2ccccc2C(=O)N1CCCN1CCN(C(c2ccc(F)cc2)c2ccc(F)cc2)CC1", "matrix": "liver microsomes", "concentration": "100 ng/mL", "half-life [min]": 10.2}
{"SMILES": "CCCN(CCC)CCOc1ccc2c(=O)c3c([nH]c2c1)CCCC3", "matrix": "liver microsomes", "concentration": "1 µM", "pH": "pH 7.4", "half-life [min]": "> 60"}
{"SMILES": "COc1ccc(Cn2cc(CO[C@@H]3O[C@H]4[C@H](OC[C@H]4O)[C@H]3O)nn2)cc1", "matrix": "liver microsomes", "half-life [min]": 120}
{"SMILES": "O=c1c2ccc(Oc3cccc(OC(F)(F)F)c3)cc2[nH]c2cc(Cl)cc(F)c12", "matrix": "liver microsomes", "concentration": "1 µM", "pH": "pH 7.4", "half-life [min]": "> 60"}
{"SMILES": "O=c1c2cc(Cl)ccc2[nH]c(=S)n1Cc1cccnc1", "matrix": "liver microsomes", "concentration": "1 µM", "pH": "pH 7.4", "half-life [min]": "> 186"}
{"SMILES": "O=C1CCC(N2Cc3cc(C4CCN(Cc5ccccc5)CC4)ccc3C2=O)C(=O)N1 (stereo not shown)", "matrix": "liver microsomes", "concentration": "1 µM", "half-life [min]": "> 60"}
{"SMILES": "CN(C)CCOc1ccc2c(=O)c3c([nH]c2c1)CCCC3", "matrix": "liver microsomes", "concentration": "1 µM", "pH": "pH 7.4", "half-life [min]": "> 60"}
